High-throughput results (PubChem)
NF-kB neuron act – compounds increasing NF-kB expression in human neuronal cells. AID 1239. NF-kB reporter expression; hits give high values. 1.6% of 190,000 active. fold change at 12.5 µM; in the data active = fold change above about 3.3
STAT1 blocker – inhibitors of IFN-gamma induced STAT1 signaling; NIH 3T3 STAT1-luciferase reporter, luminescence; inhibition, % at 5.5 µM; 0.35% of 200,000 active; AID 920;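 active = inhibition above a set limit, the mean inhibition across all tested compounds plus 3 SD, cut at about 34% in these data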
Pf gametocyte – P. falciparum stage V gametocyte viability inhibition | inhibition, % at 10.9 µM | P. falciparum stage V gametocytes, ATP luminescence, 24 h | 0.065% of 150,000 active;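 active = inhibition above the mean plus 3 SD of compounds within the control limits, set per campaign, cut at about 38% in these data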
APP 5'UTR act – activates APP 5'UTR luciferase reporter | 1% of 190,000 active | activation, % at 2 µM | SH-SY5Y APP 5'UTR luciferase reporter, luminescence; zero percent = DMSO vehicle wells;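 active = activation above a set limit, based on mean plus 3 SD of controls, cut at about 140% in these data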
STAT1 activator – STAT1 signaling activation; NIH 3T3 STAT1-luciferase reporter, IFN-gamma, luminescence; 100% = IFN-gamma alone, no compound; activation (% of control), % at 5.5 µM; 2.6% of 200,000 active;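 active = activation above the screen-wide mean activation plus 3 SD, cut at about 130% in these data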
STAT3 activator – increases IL-6 driven STAT3 reporter signal; activation (% of control), % at 5.6 µM; 0.91% of 190,000 active; U3A cells, IL-6 STAT3-luciferase reporter, luminescence; 100% = signal with IL-6 EC80 alone;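 active = activation above the screen-wide mean of compound activation plus 3 SD, cut at about 130% in these data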
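Material: STAT3-luciferase reporter U3A cells; Probe or stimulus: IL-6 (33 ng/mL); Incubation: compound pre-incubation 1 h before IL-6, then 6 h stimulation at 37 °C; Technique: luminescence from STAT3-driven luciferase reporter; Evaluation: % activation versus median of IL-6-stimulated wells; Controls: IL-6-only high control.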
Of the large screens only hits and unclear results are named; the others gave an inactive call. Compounds with a hit are over-represented: about 3.9% of the library has one in this group of screens.

CCOC(=O)c1sc(Nc2ccc(C)cc2C)nc1C	none (no result: Pf gametocyte)
Cc1cnc(NC(=O)C2(c3ccccc3)CC2)s1	none (no result: Pf gametocyte)
CCc1cccc(NC(=O)C2CC2c2ccccc2)c1 (stereo not given)	none (no result: NF-kB neuron act, STAT1 blocker, APP 5'UTR act, STAT1 activator, STAT3 activator)
Cc1cccnc1NC(=O)c1c(O)c2ccccc2n(C)c1=O	STAT3 activator 133.1
COc1cc(C)ccc1OCCCOc1ccccc1Cl	STAT1 activator 144.3
Cc1ccc(-c2nnn(CC(=O)N(c3ccccc3)C(C(=O)NCC3CCCO3)c3ccc(Cl)cc3)n2)cc1 (stereo not given)	none
CC(C)CC(=O)OC1C(N2CCOCC2)c2c(ccc(/C=C/C(=O)N3CCOCC3)c2O)OC1(C)C (stereo not given)	none
O=C(Nc1cccnc1Cl)c1noc2c1CCc1ccccc1-2	STAT1 activator 135
CCOC(=O)CCCSc1nc(-c2ccc3c(c2)OCO3)cc(C(F)(F)F)c1C#N	none (no result: Pf gametocyte)
Cc1ccc(/C=C/c2nnc(-c3cccs3)o2)cc1	NF-kB neuron act 5.2 (no result: Pf gametocyte)
O=c1c2c(nc3nc(NCc4cccc(Cl)c4)[nH]n13)CCC2	none
O=C(O)CSc1cc(C(=O)c2ccccc2O)cn2c(=O)c3c4c(sc3nc12)CCCC4	none (no result: NF-kB neuron act, STAT1 blocker, APP 5'UTR act, STAT1 activator, STAT3 activator)
O=C(O)Cn1cnc2c(oc3ccccc32)c1=O	none (no result: NF-kB neuron act, STAT1 blocker, APP 5'UTR act, STAT1 activator, STAT3 activator)
CC(C)(C)C(=O)Nc1nc(-c2ccc3c(c2)OCO3)cs1	NF-kB neuron act 5.7, APP 5'UTR act 157, STAT1 activator 139
COc1ccc2cc(C#N)c(SCC(=O)N3CCCC3)nc2c1	none (no result: Pf gametocyte)
CCCCOc1ccc(-c2ncc([N+](=O)[O-])cn2)cc1	none (no result: NF-kB neuron act, STAT1 blocker, APP 5'UTR act, STAT1 activator, STAT3 activator)
CN(C)c1ccc(NC(=O)Nc2cccc(Cl)c2)cc1	NF-kB neuron act 7.22, APP 5'UTR act 180.7, STAT1 activator 135.3
O=C(N/N=C/c1ccccn1)c1ccccc1	none
Cc1cccc(-n2c(C)cc(/C=N\NC(=O)c3ccco3)c2C)c1	STAT1 activator 145
O=C(Nc1ccc(N2CCCCCC2)cc1)c1ccccc1Cl	NF-kB neuron act 4.71, STAT1 activator 147.0 (no result: Pf gametocyte)
O=C(NCCc1ccccc1)c1ccccc1F	NF-kB neuron act 3.31
COc1ccc(Nc2ncnc3ccccc23)cc1	STAT1 activator 129.4 (no result: Pf gametocyte)
c1ccc(CSc2nnc3ccc(-c4cccs4)nn23)nc1	none
CCc1ccc(-c2ccc(SCc3ccccn3)nn2)cc1	STAT1 activator 140 (no result: Pf gametocyte)
COc1ccccc1N(CC(=O)N1CCOCC1)S(C)(=O)=O	none (no result: NF-kB neuron act, STAT1 blocker, APP 5'UTR act, STAT1 activator, STAT3 activator)
O=C(Nc1ccc2c(c1)OCO2)c1c(Cl)nc2sccn12	STAT1 activator 131 (no result: Pf gametocyte)
Cc1cc(C(=O)CSc2nc3ccccc3o2)c(C)n1C1CC1	STAT1 activator 136 (no result: Pf gametocyte)
Cc1c(C(=O)N2CCOCC2)sc(NC(=O)Cc2ccccc2)c1C#N	none
CCOC(=O)c1cnc(Nc2nc3ccccc3o2)nc1CSC(=S)N(CC)CC	NF-kB neuron act 23.9 (no result: Pf gametocyte)
C/C(=N/NC(=O)c1cc(C(C)C)[nH]n1)c1cccs1	NF-kB neuron act 3.4 (no result: Pf gametocyte)
CCOC(=O)N1CCC(=NNC(=O)c2ccccc2F)CC1	none
O=C(Nc1ccc(F)c(F)c1)c1ccc2c(c1)OCO2	STAT1 activator 138 (no result: Pf gametocyte)
CN(C)C(C)(C)/C=C/C(O)(c1ccccc1)c1ccccc1	none (no result: NF-kB neuron act, STAT1 blocker, APP 5'UTR act, STAT1 activator, STAT3 activator)
O=C(NNc1nc2ccc(F)cc2s1)c1cccc(F)c1	none
CSc1nc(N2CCOCC2)nc2ccc(C)cc12	none (no result: NF-kB neuron act, STAT1 blocker, APP 5'UTR act, STAT1 activator, STAT3 activator)
CC(=O)Nc1ccc(C2Nc3ccccc3C(=O)N2C2CCCCC2)cc1 (stereo not given)	NF-kB neuron act 3.4
Fc1ccc(/C=N/Nc2nc3ccccc3[nH]2)cc1F	none
Cc1cc(C)cc(NC(=O)Nc2ccc(N3CCCCC3)cc2)c1	none (no result: NF-kB neuron act, STAT1 blocker, APP 5'UTR act, STAT1 activator, STAT3 activator)
Cc1ccc(S(=O)(=O)NC(=O)Nc2cc(C)ccc2F)cc1	none
Cc1ccc(NC(=O)c2ccc(Cn3cc([N+](=O)[O-])cn3)cc2)c(C)c1	none
COc1ccc(-c2nnc(SC(C)C(=O)Nc3cccc(Cl)c3)o2)cc1 (stereo not given)	NF-kB neuron act 5.57, APP 5'UTR act 219.0 (no result: Pf gametocyte)
O=C(Nc1ccc(Nc2ccccc2)cc1)c1ccc(Cl)cc1	none (no result: NF-kB neuron act, STAT1 blocker, APP 5'UTR act, STAT1 activator, STAT3 activator)
Cn1c(SCC(=O)NCc2ccc(F)cc2)nc2c([nH]c3ccccc32)c1=O	STAT3 activator 133 (no result: Pf gametocyte)
CN(C(=O)c1ccc2nc(N)sc2c1)c1ccccc1	none (no result: NF-kB neuron act, STAT1 blocker, APP 5'UTR act, STAT1 activator, STAT3 activator)
Nc1nnc(CC(=O)N/N=C/c2cccc(OCCOc3ccccc3)c2)s1	STAT1 activator 129
O=C/C(=C\Nc1ccc(Br)cc1)c1nc2ccccc2o1	none
C#CCN1C(=O)S/C(=C/C=C/c2ccc(N(C)C)cc2)C1=O	STAT1 activator 136.0 (no result: Pf gametocyte)
